# Most compounds without a hit are left out; they make up all but 3.4% or so of the library.
# ROMK primary: human ROMK K+ channel modulation, primary screen | Tet-inducible ROMK, thallium flux fluorescence; actives lie on both sides | B-score at 10 µM | 130,000 tested, 2% active;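 active = signal ratio slope over the read window, or its plate-corrected B-score, at least 3 SD from the plate mean, either direction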;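 note: B-score of the F/F0 ratio slope over 7 to 12 s after thallium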
# Target sequence (P48048 whole entry, looked up): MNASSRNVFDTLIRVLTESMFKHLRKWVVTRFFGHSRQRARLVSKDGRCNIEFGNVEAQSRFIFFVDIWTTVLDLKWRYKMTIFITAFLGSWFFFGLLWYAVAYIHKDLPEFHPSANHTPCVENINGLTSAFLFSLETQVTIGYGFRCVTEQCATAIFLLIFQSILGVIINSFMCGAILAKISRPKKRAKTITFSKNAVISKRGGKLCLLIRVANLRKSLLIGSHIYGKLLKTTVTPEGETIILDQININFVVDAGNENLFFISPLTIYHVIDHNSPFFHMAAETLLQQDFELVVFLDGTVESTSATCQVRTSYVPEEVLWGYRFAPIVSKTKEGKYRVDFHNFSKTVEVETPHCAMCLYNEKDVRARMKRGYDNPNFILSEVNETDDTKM
# Mdm2 ligase inh: inhibitors of human Mdm2 E3 ubiquitin ligase. cell-based MDM2 ubiquitination luciferase reporter, 2 h; 0 = plate control, 100 = twice control, blank-subtracted. signal enhancement, % at 5 µM. 210,000 tested, 0.11% active;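 active = signal enhancement of 30% or more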;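 note: luminescence tracks abundance of the self-degrading MDM2-luciferase fusion protein; higher signal means inhibition of MDM2 E3 ligase activity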
#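 Buffer or medium: Cells held in DMEM | Assay system: Stable mammalian line carrying autodegrading MDM2–luciferase fusion reporter | Quantity: 2000 cells/well | Times: 4 h settle plus 2 h compound, 37 °C | Doses: One concentration, 5 µM, with 0.2% DMSO | Technique: Luminescence with SteadyLite reagent, 15 min at room temperature | Benchmarks: Plate controls and plate blanks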
# Redox H2O2 prof: compounds producing H2O2 with reducing agent – biochemical, NIH compound library profiling, artefact control for MLSCN library redox annotation, primary screen | DTT-dependent redox cycling H2O2, phenol red/HRP absorbance; 100% = 100 µM peroxide control, 0% = buffer | activation, % at 10 µM | 200,000 tested, 0.03% active;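 active = activation of at least 50% relative to the plate's high and low controls in the primary single-dose screen; inactive = activation below 50%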;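 note: compound incubated with DTT at 0.8 mM final as the reducing agent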
# PKD1 kinase inh: PKD1 (human) kinase inhibition; Q15139; PKD1 kinase fluorescence polarization assay; inhibition, % (concentration not given with the values); 200,000 tested, 0.056% active; AID 797; in the data active = inhibition above about 50%
# p97 ATPase inh: blocks human p97 ATPase activity; P55072; recombinant p97 ATPase, Kinase-Glo ATP luminescence, 3 h; inhibition, % at 8 µM; 220,000 tested, 0.42% active; AID 1481; in the data active = inhibition above about 15%;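 note: 0% = DMSO vehicle and 100% = wells lacking enzyme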
# KCC2 mod: modulators of human KCC2 chloride dependent transport | 190,000 tested, 2.2% active | Q9H2X9 | B-score of Tl+ flux slope (higher = more flux/activation; lower = inhibition) at 10 µM | KCC2 cells, thallium flux FluoZin-2 fluorescence;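 active = thallium flux slope and its plate-corrected score both differing from the plate sample mean at a set confidence after two filtering rounds, in either direction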;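 note: slope of fluorescence scaled to starting intensity during 10 to 20 s after thallium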
# KCC2 sec1: KCC2 (human) modulation, secondary assay; shares compounds with KCC2 mod; HEK293-KCC2, thallium flux, FluoZin2 fluorescence; hits give high values; normalised thallium flux (F/F0 slope) at 10 µM; 3,700 tested, 15% active;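 active = thallium flux slope above the same plate's solvent-only control mean plus 3 SD; inconclusive = the two replicate wells disagree; inactive = no significant difference from solvent-only control wells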
# KCC2 bumet counter: thallium flux persisting under bumetanide in KCC2 cells, counter-screen secondary assay. 3,700 tested, 49% active. normalized thallium flux at 10 µM. shares compounds with KCC2 mod. HEK293-KCC2 + bumetanide/ouabain, thallium flux FluoZin2; hits give high values;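 active = thallium entry rate above the same plate's blocked-transporter control wells by more than 3 SD; inconclusive = the two repeat wells disagree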;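 note: raw slope of fluorescence over initial fluorescence between 10 and 20 s after thallium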
# KCC2 sec2: KCC2 (human) modulation, second secondary assay; shares compounds with KCC2 mod; HEK293-KCC2, thallium flux FluoZin2 fluorescence; actives lie on both sides; F/F0 rise rate, 10–20 s post-thallium; normalized thallium flux at 10 µM; 3,700 tested, 23% active; AID 1715;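 active = thallium flux slope more than 3 SD above or below the plate's solvent-only control mean, mostly below; inconclusive = the two repeat wells disagreed; inactive = no significant shift from solvent-only controls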;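 note: raw slope with 0.1% DMSO as baseline and bumetanide as block control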
# HEK293 Tl flux: acts in parental HEK cells, KCC2 counter-screen; shares compounds with KCC2 mod; thallium flux rate (normalised fluorescence) at 10 µM; HEK293 parental cells, thallium flux FluoZin2, ouabain; baseline-ratio fluorescence slope, 10–20 s after thallium; 3,700 tested, 46% active; AID 1716;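 active = thallium flux rate significantly above the same plate's solvent-only control wells, beyond their mean plus 3 SD; inconclusive = the two replicate wells gave conflicting results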
# KCC2 ouabain: KCC2 (human) modulation, ouabain retest; shares compounds with KCC2 mod; HEK293-KCC2, thallium flux FluoZin2 fluorescence; bidirectional: low = inhibitor, high = activator; raw Tl+ flux slope (below DMSO = inhibition, above = activation) at 10 µM; 3,700 tested, 48% active; AID 1717;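 active = thallium flux slope beyond 3 SD from same-plate DMSO control mean in most replicates, usually higher, sometimes lower; inconclusive = repeat tests gave conflicting results; inactive = no significant difference from controls in most replicates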;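 note: slope of initial-normalized fluorescence between seconds 10 and 20 after thallium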
# HEK293 Tl flux2: parental HEK flux effect, counter-screen 2; thallium flux slope at 10 µM; HEK293 parental, thallium flux FluoZin-2 fluorescence slope; AID 1718; 3,700 tested, 33% active; shares compounds with KCC2 mod;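 active = thallium flux slope above the same plate's solvent-control mean plus 3 SD in both duplicate wells; inconclusive = duplicate wells that disagreed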;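 note: run without ouabain in cells lacking the KCC2 cotransporter; slope of fluorescence scaled to its starting value between 10 and 20 s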
# The depositor's hits bear a star; u = inconclusive; x = no result shown.
SMILES,ROMK primary,Mdm2 ligase inh,Redox H2O2 prof,PKD1 kinase inh,p97 ATPase inh,KCC2 mod,KCC2 sec1,KCC2 bumet counter,KCC2 sec2,HEK293 Tl flux,KCC2 ouabain,HEK293 Tl flux2
O=C(O)c1ccc(/C=N/n2cc(-c3ccccc3)[nH]c2=S)cc1,x,2,x,x,9,1.1,x,x,x,x,x,x
CC1Cc2ccccc2N1C(=O)CSc1nnnn1Cc1ccccc1 (centres undefined),-0.54,-13,-2,10,1,-3.6*,0.0072,0.0046,0.023*,0.0073,0.015*,0.0095
O=C(Nc1ccccc1)Nc1ccc(C(=O)N2CCCC2)cc1,0.14,-54,1,2,-36,-1.4,x,x,x,x,x,x
COC(=O)CCc1c(C)c(C(=O)c2ccco2)c2ccccn12,x,1,1,-14,6,x,x,x,x,x,x,x
O=S(=O)(c1cccs1)n1cnc2ccccc21,x,x,0,-8,4,-0.24,x,x,x,x,x,x
Cc1ccc(S(=O)(=O)N2CCN(CC(=O)N/N=C/c3ccco3)CC2)cc1,-0.26,x,0,-5,5,-0.0099,x,x,x,x,x,x
Cn1cc(Br)c(C(=O)Nc2c(F)c(F)c(F)c(F)c2F)n1,-0.11,-6,-1,-11,1,-3.6*,u,u,0.037,0.0077,0.023,0.011
CCOC(=O)C1=C(NC(=S)NC(=O)c2ccccc2)c2ccccc2CC1(C)CC (centres undefined),0.78,-5,0,3,-8,5.6*,u,0.033*,0.036,0.015*,u,0.011
CC1(C)Cc2ccccc2C(/C(=N\Nc2cccc(Cl)c2)C(N)=O)=N1,-1.6,-8,0,-6,0,1.2,x,x,x,x,x,x
O=C1CCc2ccccc2N1,x,-11,x,x,1,x,x,x,x,x,x,x
Cn1c(-c2csc(-c3ccccc3)n2)n[nH]c1=S,1.4,0,0,3,1,5.2*,0.0071,0.021*,0.033,0.017*,0.028*,0.02*
Oc1ccc(COCc2ccccc2)c2cccnc12,-1.5,-16,2,7,6,3.3*,0.0082,0.028*,0.034,0.013*,u,0.011
COC(=O)N/N=C/c1cc(Br)ccc1O,-2.4,-22,0,4,2,0.71,x,x,x,x,x,x
CCN(CC)c1ccc(NC(=O)COC(=O)COc2ccccc2[N+](=O)[O-])cc1,0.16,2,-1,1,-6,-6.8*,0.0096,0.0058,0.035,0.0039,0.019,0.012
COc1ccc(/C=C/c2cc(=O)c3cc(Cl)ccc3o2)cc1,-0.0052,-1,0,-1,-6,0.32,x,x,x,x,x,x
O=c1c(-c2ccc(F)cc2)coc2cc(O)ccc12,x,0,0,-6,-2,-5.8*,0.0084,0.0065,0.028,0.0078,0.021*,u
C(=N\NC1=Nc2cccc3cccc1c23)/c1ccccn1,-0.016,-18,0,2,4,-4.4*,u,0.005,0.027,0.0061,0.016*,0.0094
COC(=O)CCCC1=CC2=C(c3ccccc3)C(=O)C(C)(OC(=O)C3CCCC3)C(=O)C2=CN1Cc1ccc(OC)cc1 (centres undefined),x,10,x,x,x,-2.6*,0.015,0.0042,0.029,0.0065,0.016,0.0087
COC(=O)c1c(NC(=S)Nc2ccccc2Cl)sc(C)c1C,x,18,-3,-13,-1,6.3*,0.013*,0.022*,0.03,0.014*,u,0.012*
O=C(NC1CCCCC1)N1CCc2ccccc21,x,-26,1,4,-1,-0.9,x,x,x,x,x,x
Cc1cc(C)c2nc(SC3CCOC3=O)cc(C)c2c1 (centres undefined),0.1,-6,-1,-1,-4,11*,0.0083,u,0.031,0.011*,0.047,u
CN(C)c1ccc(/C=C/C#N)cc1,0.59,2,x,x,5,-0.08,x,x,x,x,x,x
COc1cccc(-n2nc(-c3ccnn3-c3ccccc3)c(=O)n(C)c2=O)c1,0.5,-17,0,-9,-3,x,x,x,x,x,x,x
O=C(Nc1cccnc1)c1ccc(COc2ccccc2Cl)o1,x,-3,2,-9,-1,-8.1*,0.0061,u,0.022*,0.0077,u,0.011
O=C(c1ccc(COc2ccccc2Cl)o1)N1CCN(Cc2ccc3c(c2)OCO3)CC1,-0.96,6,-1,3,-6,-1.6,0.007,0.0056,0.029,0.0062,u,0.01
SMILES,ROMK primary,Mdm2 ligase inh,Redox H2O2 prof,PKD1 kinase inh,p97 ATPase inh,KCC2 mod,KCC2 sec1,KCC2 bumet counter,KCC2 sec2,HEK293 Tl flux,KCC2 ouabain,HEK293 Tl flux2
S=C(NN=C1CCCCCC1)Nc1ccc(Cl)cc1,x,0,0,-8,-1,x,x,x,x,x,x,x
S=c1[nH]nc(Nc2cccc3ccccc23)s1,x,-11,x,x,1,30*,0.0078*,0.023*,0.017*,0.0088*,0.016*,0.0099
O=C(Nc1nnc(SCc2ccc(F)cc2)s1)C1Cc2ccccc2CN1C(=O)c1ccco1 (centres undefined),x,-22,-8,-6,0,-3.3*,0.0071,0.0053,0.025*,0.0081,0.017*,0.01
Brc1cccc(-c2nnc(SCc3nc4ccccc4[nH]3)o2)c1,x,-8,0,-2,-3,20*,0.0075,0.0054,0.032,0.0077,0.019,0.01
CCN(CC)S(=O)(=O)c1ccc(NC(=O)c2cccs2)cc1,0.96,-9,0,1,5,-0.97,x,x,x,x,x,x
Cc1ccc(CN(C)C(=O)c2cc(COc3ccc(F)cc3Cl)on2)o1,-0.74,-5,0,-4,-2,x,0.007,0.0053,0.026*,0.0072,u,0.01

# Screening data (PubChem)
